APOBEC3A inh: APOBEC3A ssDNA deaminase inhibitors, primary screen, selectivity assay for APOBEC3G inhibitor project, biochemical, FAM/TAMRA oligo cleavage fluorescence | DNA dC->dU-editing enzyme APOBEC-3A (Homo sapiens), P31941 | recombinant A3A, FAM/TAMRA ssDNA deamination fluorescence | inhibition, % at 20 µM | 330,000 tested, 0.41% active | AID 493011, 2011;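 active = at least 40% inhibition at 20 µM here, with at most 30% in a related deaminase screen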
Target sequence (P31941 whole entry, looked up): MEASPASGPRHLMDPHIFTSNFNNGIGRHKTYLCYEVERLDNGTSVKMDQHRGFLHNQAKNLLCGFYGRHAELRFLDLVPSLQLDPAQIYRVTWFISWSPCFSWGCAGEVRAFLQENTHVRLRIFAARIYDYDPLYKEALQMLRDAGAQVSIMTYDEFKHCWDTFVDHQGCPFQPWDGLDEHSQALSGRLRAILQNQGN
ARFGAP1 inhibitor: inhibitors of rat ARFGAP1 GAP activity, primary screen, biochemical, fluorescence polarization, GDP tracer; Arfgap1-stimulated ARF1 GTP hydrolysis, GDP FP detection; inhibition, % at 16.5 µM; 360,000 tested, 0.26% active; ADP-ribosylation factor GTPase-activating protein 1 (Rattus norvegicus), Q62848;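 active = inhibition above a per-plate limit, mean inhibition of low control wells plus 3 SD, cut at about 25% in these data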
Target sequence (Q62848 1-136 limits assumed): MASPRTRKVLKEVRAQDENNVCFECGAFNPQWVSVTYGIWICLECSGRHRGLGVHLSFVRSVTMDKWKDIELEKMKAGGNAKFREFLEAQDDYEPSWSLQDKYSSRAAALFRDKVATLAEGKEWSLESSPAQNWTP
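system = rat Arfgap1 catalytic domain, aa 1-136 | technique = FP, GDP Alexa 633 tracer displaced from anti-GDP antibody, 620/688 nm | compound = one concentration, 16.5 µM, DMSO 1.26% | medium = HEPES-based buffer, pH 7.5 | timing = compound-enzyme preincubation 20 min, reaction 120 min, detection 60 min, 25 °C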
APOBEC3G inh: APOBEC3G DNA deaminase inhibitors, primary screen, biochemical, fluorescence, single-stranded DNA substrate, uHTS; AID 493012, 2011; DNA dC->dU-editing enzyme APOBEC-3G (Homo sapiens), Q9HC16; inhibition, % at 20 µM; 330,000 tested, 0.28% active; recombinant A3G, ssDNA deamination FAM/TAMRA fluorescence;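 active = inhibition of at least 40% at 20 µM, with no more than 30% in the related APOBEC3A deaminase screen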
Mot1-301 SUMO: yeast Mot1-301 growth rescue at high temperature, primary screen, SUMOylation pathway inhibitor project, S. cerevisiae, ATP luminescence, 38.5C; growth rescue, % at 18.8 µM; S. cerevisiae Mot1-301 growth rescue; percent above DMSO median, 100 means doubled; 320,000 tested, 1% active;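 active = every valid replicate shows activation above 250% relative to neutral control wells; inactive = the rest, any valid replicate at or below 250%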
Statin myotox sup: suppressors of statin myotoxicity in C2C12 myotubes, primary screen, cell-based, single point, plate reader. 330,000 tested, 0.78% active. rescue of ATP level, % at 7.49 µM. C2C12 myotubes + simvastatin, ATP luminescence, 48 h; scaled: DMSO 0, geranylgeraniol control 100;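 active = mean ATP rescue above about 67%, or every replicate alone reaching that limit, limit read from the data, passing the limit was not always enough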;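 note: myotubes were challenged with 10 µM simvastatin during compound exposure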
ASAP1 inh: inhibitors of human ASAP1 ArfGAP activity, primary screen, biochemical, fluorescence polarization; Arf-GAP with SH3 domain, ANK repeat and PH domain-containing protein 1 (Homo sapiens), …; ASAP1-stimulated ARF1 GTP hydrolysis, GDP FP detection; inhibition, % at 16.5 µM; 360,000 tested, 0.19% active; AID 624377, 2012; in the data active = inhibition above about 25%
APOBEC3G confirm: APOBEC3G deaminase inhibitor retest, confirmation, biochemical, fluorescence, single-stranded DNA substrate, single concentration. shares compounds with APOBEC3G inh. inhibition, % at 20 µM. 890 tested, 72% active. AID 493152, 2011. recombinant A3G ssDNA deaminase, UDG/FAM-TAMRA fluorescence;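 active = inhibition reaching a set limit in any replicate at 20 µM, the limit being 80% of the first screen's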
UDG A3G counter: E. coli UDG inhibitors, confirmation, counter-screen for APOBEC3G inhibitor project, biochemical, single concentration, fluorescence, FAM/TAMRA oligo; UDG counterscreen; inhibition, % at 20 µM; shares compounds with APOBEC3G inh; 710 tested, under 10 active;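 active = compounds giving 40% or more inhibition at 20 µM in any one of the three replicates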;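 note: inhibitors lower the FAM signal released by uracil excision and alkaline cleavage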
Target sequence (P12295 whole entry, looked up): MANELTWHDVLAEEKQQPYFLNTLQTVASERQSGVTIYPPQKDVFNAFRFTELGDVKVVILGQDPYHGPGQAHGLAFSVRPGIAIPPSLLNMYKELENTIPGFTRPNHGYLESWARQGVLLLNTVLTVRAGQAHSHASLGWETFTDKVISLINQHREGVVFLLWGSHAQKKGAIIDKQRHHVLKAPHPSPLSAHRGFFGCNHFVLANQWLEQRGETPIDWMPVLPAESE
Hits are given with their value. Shown are actives, neighbours in structure and some others; about 2.1% of the full set was active somewhere.

What do the screens show for `CCc1n[nH]c(=S)n1/N=C/c1c(O)ccc2ccccc12`?
APOBEC3A inh: inactive; ARFGAP1 inhibitor: inactive; APOBEC3G inh: 52; Mot1-301 SUMO: inactive; Statin myotox sup: inactive; ASAP1 inh: inactive; APOBEC3G confirm: 75; UDG A3G counter: inactive

How did CCOC(=O)c1cc(-c2ccccc2)sc1NC(=O)c1ccc(OC)c(OC)c1 do in these assays?
APOBEC3A inh: inactive; ARFGAP1 inhibitor: inactive; APOBEC3G inh: 57; Mot1-301 SUMO: inactive; ASAP1 inh: inactive; APOBEC3G confirm: 47; UDG A3G counter: inactive

How did Cc1ccc(-c2csc(Nc3ccc(S(N)(=O)=O)cc3)n2)o1 do in these assays?
APOBEC3A inh: inactive; ARFGAP1 inhibitor: inactive; APOBEC3G inh: 52; Mot1-301 SUMO: inactive; ASAP1 inh: inactive; APOBEC3G confirm: inactive; UDG A3G counter: inactive

Results for COc1cc([N+](=O)[O-])ccc1NC(=O)CSc1ccccn1 ?
APOBEC3A inh: inactive; APOBEC3G inh: inactive; Mot1-301 SUMO: inactive

How did NCC[C@@H]1CC[C@H](NC(=O)NC2CCCCC2)[C@H](CO)O1 do in these assays?
Statin myotox sup: inactive

How did C[C@@H]1CN([C@H](C)CO)C(=O)c2cc(NS(=O)(=O)c3ccccc3)ccc2O[C@@H](C)CCCCO[C@H]1CN(C)S(=O)(=O)c1ccc(F)cc1 do in these assays?
Statin myotox sup: inactive

Results for CN1CCN(C(=O)C[C@@H]2CC[C@@H]3[C@H](COC[C@H](O)CN3Cc3cccc(F)c3)O2)CC1 ?
Statin myotox sup: inactive

How did COc1ccc(N2C(=O)CC(Sc3ncn[nH]3)C2=O)c(OC)c1 (centres undefined) do in these assays?
APOBEC3A inh: inactive; ARFGAP1 inhibitor: inactive; APOBEC3G inh: 46; Mot1-301 SUMO: inactive; Statin myotox sup: inactive; ASAP1 inh: inactive; APOBEC3G confirm: active; UDG A3G counter: inactive

How did O=C(O)c1ccccc1SCc1cn2cc(Cl)ccc2n1 do in these assays?
APOBEC3A inh: inactive; ARFGAP1 inhibitor: inactive; APOBEC3G inh: inactive; Mot1-301 SUMO: inactive; ASAP1 inh: inactive

What do the screens show for `CS(=O)(=O)C1=NN2C(=N)/C(=C\c3ccc(OC(=O)c4ccco4)cc3)C(=O)N=C2S1`?
APOBEC3A inh: inactive; ARFGAP1 inhibitor: inactive; APOBEC3G inh: 62; Mot1-301 SUMO: inactive; Statin myotox sup: inactive; ASAP1 inh: inactive; APOBEC3G confirm: inactive; UDG A3G counter: inactive

How did COc1cc(NC(=O)c2ccco2)c(C(=O)OCC(=O)Nc2ncc(Cl)cc2Cl)cc1OC do in these assays?
APOBEC3A inh: inactive; ARFGAP1 inhibitor: inactive; APOBEC3G inh: inactive; Mot1-301 SUMO: inactive; ASAP1 inh: inactive

Results for CC(Oc1ccc2c3c(c(=O)oc2c1)CCCC3)C(=O)NCCN1CCOCC1 (centres undefined) ?
APOBEC3A inh: inactive; ARFGAP1 inhibitor: inactive; APOBEC3G inh: 73; Mot1-301 SUMO: inactive; Statin myotox sup: inactive; ASAP1 inh: inactive; APOBEC3G confirm: inactive; UDG A3G counter: inactive

Results for CC(C)OC(=O)CSc1nnc(-c2ccc(C(C)(C)C)cc2)n1N ?
APOBEC3A inh: inactive; ARFGAP1 inhibitor: inactive; APOBEC3G inh: 42; Mot1-301 SUMO: inactive; Statin myotox sup: inactive; ASAP1 inh: inactive; APOBEC3G confirm: inactive

How did S=c1[nH]nc(-c2ccco2)n1C1CCCCC1 do in these assays?
APOBEC3A inh: inactive; ARFGAP1 inhibitor: inactive; APOBEC3G inh: 44; Mot1-301 SUMO: inactive; ASAP1 inh: inactive; APOBEC3G confirm: 84; UDG A3G counter: inactive

What do the screens show for `O=C(C[C@@H]1CC[C@@H](NC(=O)Cc2ccccn2)[C@H](CO)O1)NCCCN1CCOCC1`?
Statin myotox sup: inactive

Results for CCCCCC(O)CCc1n[nH]c(=S)n1-c1ccccc1 (centres undefined) ?
APOBEC3A inh: inactive; ARFGAP1 inhibitor: inactive; APOBEC3G inh: 41.2; Mot1-301 SUMO: inactive; Statin myotox sup: inactive; ASAP1 inh: inactive; APOBEC3G confirm: 57.8; UDG A3G counter: inactive

What do the screens show for `N#Cc1c(-c2cccnc2)c2c([nH]c1=S)CCCC2`?
APOBEC3A inh: inactive; ARFGAP1 inhibitor: inactive; APOBEC3G inh: 50; Mot1-301 SUMO: inactive; Statin myotox sup: inactive; ASAP1 inh: inactive; APOBEC3G confirm: 86; UDG A3G counter: inactive

What do the screens show for `Cc1cc(-c2csc(N)n2)c(C)n1C`?
APOBEC3A inh: inactive; ARFGAP1 inhibitor: inactive; APOBEC3G inh: 44; Mot1-301 SUMO: inactive; Statin myotox sup: inactive; ASAP1 inh: inactive; APOBEC3G confirm: 17; UDG A3G counter: inactive

Results for COc1cnc(NS(=O)(=O)c2ccc(N)cc2)nc1 ?
APOBEC3A inh: inactive; ARFGAP1 inhibitor: inactive; APOBEC3G inh: 50.4; Mot1-301 SUMO: inactive; Statin myotox sup: inactive; ASAP1 inh: inactive; APOBEC3G confirm: 19.6; UDG A3G counter: inactive

What do the screens show for `C=CCn1c(-c2cccc(S(=O)(=O)N(CC)CC)c2)n[nH]c1=S`?
APOBEC3A inh: inactive; ARFGAP1 inhibitor: inactive; APOBEC3G inh: 47; Mot1-301 SUMO: inactive; Statin myotox sup: inactive; ASAP1 inh: inactive; APOBEC3G confirm: 79; UDG A3G counter: inactive

What do the screens show for `CCOC(=O)c1cc(C)[nH]c(=S)c1C#N`?
APOBEC3A inh: inactive; ARFGAP1 inhibitor: inactive; APOBEC3G inh: 63; Mot1-301 SUMO: inactive; Statin myotox sup: inactive; ASAP1 inh: inactive; APOBEC3G confirm: 82; UDG A3G counter: inactive

Results for C[C@@H]1CN([C@@H](C)CO)C(=O)Cc2cc(NS(C)(=O)=O)ccc2O[C@H]1CN(C)S(=O)(=O)c1ccccc1 ?
Statin myotox sup: inactive

Results for COc1ccc(NC(=O)Nc2ccc3c(c2)C(=O)N([C@@H](C)CO)C[C@@H](C)[C@H](CN(C)C(=O)NC2CCCCC2)O3)cc1 ?
Statin myotox sup: inactive
